Assay results reported in the EternaBench riboswitch data.

Tested on: MS2 coat protein
Experiment: apparent Kd, MS2 coat protein; higher = weaker binding; RNA-MaP array; FMN 200 µM where present
How it was run: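 On Illumina sequencing-chip clusters, designs were transcribed by stalled E. coli RNA polymerase and titrated with SNAP-549-labelled MS2 coat protein (0.7 or 1.5 nM, doubling to 3 µM), without and then with constant ligand, in 100 mM Tris-HCl pH 7.5, 80 mM KCl, 4 mM MgCl2, BSA, DTT, yeast tRNA and Tween-20. Apparent Kd is the median of filtered per-cluster curve fits to green signal normalised to red-channel RNA signal and control-cluster median Fmax.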

[1] = designed as: OFF switch for flavin mononucleotide, no ligand
[2] = ligand present: flavin mononucleotide, designed as: OFF switch for flavin mononucleotide
[3] = designed as: ON switch for flavin mononucleotide, no ligand
[4] = ligand present: flavin mononucleotide, designed as: ON switch for flavin mononucleotide

Sequence: CAUCCACGGUAGAAGGGACUAGGCACAUGAGGAUCACCCAUGUCCUUUCCCAACUUGUGCCGCGGUCAGGAUAUACCGGGUCGG
- apparent Kd [1]: 12.5 nM
- apparent Kd [2]: 20 nM

Sequence: AAAGGACGAGGAUAUACAUGAGGAUCACCCAUGUAAAAAACAUAAUAAAAGAACUUAUGUAGAAGGCGUCCAAA
- apparent Kd [1]: 58.6 nM
- apparent Kd [2]: 336 nM

Sequence: GCAGCACAGUUUUACAUGAGGAUCACCCAUGUCUAUUGAGAUGAGGAUAUGCAUCGAAUGAAGUUGCAGAAGGCAUUGUGCUGC
- apparent Kd [3]: 11.2 nM
- apparent Kd [4]: 6.46 nM

Sequence: GGCGAACAGGCUAACAUGAGGAUCACCCAUGUGGACUCAUGGUAGGAUAUCGGGAAGGAGGAAACCGAGAAGGGCCGGUGAGCG
- apparent Kd [3]: 158 nM
- apparent Kd [4]: 39.5 nM

Sequence: UUGGACGUCGUAGGAUAUGUAGGAUAUUCCGACAUGAGGAUCACCCAUGUUGACAUGGAAGAAGGACAGAAGGACGAUGUCCAU
- apparent Kd [3]: 4.14 nM
- apparent Kd [4]: 3.48 nM

Sequence: AGGUAAGACUUAAUUGUGCUGGUGAGAAGGCUGCUGGUUGUGGUCUACAUGAGGAUCACCCAUGUUGAGGAUAUCAUCGGUAUC
- apparent Kd [1]: 711 nM
- apparent Kd [2]: 103 nM

Sequence: CUGAUGUUAGGAUAUCAGGUCGCGCACGAAGGCGCGCGGCAUGAGAAGGAACAUGAGGAUCACCCAUGUGACGA
- apparent Kd [1]: 48.4 nM
- apparent Kd [2]: 145 nM

Sequence: UGGUACUAGGGAGGAUAUGGGAAGAUACAUGAGGAUCACCCAUGUUUAAGAAUGCCGAGAGGCAACUAGAAGGUCCUAGUACCU
- apparent Kd [3]: 628 nM
- apparent Kd [4]: 38.2 nM

Sequence: AAUUGCCUAGGAUAUACUUGGGCCCGCUCAUACUCCAAUGGACAUGAGGAUCACCCAUGUAGAAGGAGGACCCA
- apparent Kd [1]: 17.2 nM
- apparent Kd [2]: 39.4 nM

Sequence: GUGACGAUGUAAGGAUAUGCUGAGGAUAACUCAGCAGAAGGUACAUGAGGAUCACCCAUGUAAAUAAUAAGAAAUAAACGUCAC
- apparent Kd [1]: 16.6 nM
- apparent Kd [2]: 24.1 nM

Sequence: GCCAUCGCAUGAGGAUAUGGUCAGGUUUCCUGACCAGAAGGCAUGUCAUAAGACAUGAGGAUCACCCAUGUAGUUAAGAUGGCA
- apparent Kd [3]: 717 nM
- apparent Kd [4]: 48.4 nM

Sequence: AGAUUCAUGGCCCGUUUGGGCCCACAUGAGGAUCACCCAUGUGAGGAUAUGACGUACCUGACUCGUCAGAAGGCGCAUGCGAAA
- apparent Kd [1]: 7.45 nM
- apparent Kd [2]: 16.7 nM

Sequence: CGGUCGAUAUCAGGAUAUCGAUUAAUUACAUGAGGAUCACCCAUGUUGACAUGGAAUAUAACAUGCGAGAAGGGAUUACGAUCG
- apparent Kd [3]: 27.6 nM
- apparent Kd [4]: 10.7 nM

Sequence: AAAACAUGAGGAUCACCCAUGUUAAGAUCGGUCAAUAGAAGUGAGGAUAUACGAAGUUAAGGCUGGUAGAAGGCACUGGGUACA
- apparent Kd [3]: 43.5 nM
- apparent Kd [4]: 37.1 nM

Sequence: CCAUCGUGUGUGAGGAUAUGCUGGUCCUUGGAUCAGCAGAAGGCACAUGAGGAUCACCCAUGUGAAUACGGUGG
- apparent Kd [1]: 18.6 nM
- apparent Kd [2]: 29 nM

Sequence: AAAAGUUAAGGAUAUACAGGGAGCCGCGGCGACUCGCCGCAACAUGAGGAUCACCCAUGUAGAAGGUAGCCAAA
- apparent Kd [1]: 27.6 nM
- apparent Kd [2]: 62.8 nM

Sequence: ACAUGCAUAGCGAUAUGAUCGAGAGAUCAUGUCGCUAAAUUUAGAAGGACAUGAGGAUCACCCAUGUAGGAUAUGGGAGCAUGA
- apparent Kd [3]: 44.7 nM
- apparent Kd [4]: 11.1 nM

Sequence: AGCGGCCGAGGAUAUACAAUCCUCCUGGCAGCCUGUCUGCCACAUGAGGAUCACCCAUGUAGAAGGCGGACCGC
- apparent Kd [1]: 167 nM
- apparent Kd [2]: 38.3 nM

Sequence: UAAUUACCGAUCGGUUUGACUUAGCAGGAUAUACAUGAGGAUCACCCAUGUCAAGGGCGUGCCCGGUAGAAGGGUUGGGUUCAA
- apparent Kd [1]: 35.1 nM
- apparent Kd [2]: 54.9 nM

Sequence: CGGCGCUGUCGAGAGGAUAUGCGGUGAUGGACAUGAGGAUCACCCAUGUUAGCGAUAGCAUUACGGUAGAAGGCUCUACAGCUGC
- apparent Kd [3]: 34.7 nM
- apparent Kd [4]: 16.3 nM

Sequence: ACACAUGAGGAUCACCCAUGUAGCUGGCGUCUGCACCAGCCACAGGAUAUACGGCAACACAAACCGUAGAAGGGUGAUAAACAC
- apparent Kd [3]: 56.3 nM
- apparent Kd [4]: 27.3 nM

Sequence: UCGUGAAGGACAGGAUAUGGACAUGAGGAUCACCCAUGUACAUGGGAAUAUAUACUGAAUUUGUACUAGAAGGGUUACAUAAAU
- apparent Kd [1]: 26.1 nM
- apparent Kd [2]: 20.1 nM

Sequence: CCUGGCUUAGGAUAUACAGGAACCGAGAACCCGGAAGUGAAACAUGAGGAUCACCCAUGUAGAAGGAAGAAAGC
- apparent Kd [1]: 26.8 nM
- apparent Kd [2]: 23.1 nM

Sequence: UGUAUGUAGGAGAAGGAGGACUUCAUGAGGAUCACCCAUGUGUUAGGACUUAGGAUAUUUGACGACAUGAGGAUCACCCAUGUG
- apparent Kd [3]: 58.3 nM
- apparent Kd [4]: 49.6 nM

Sequence: GUACGUGGACAGAAGGUGACAUGAGGAUCACCCAUGUUAGUUCGGGUACGAGCGAUCCGCGUGAUUGAGGAUAUGUCUGCGGGC
- apparent Kd [1]: 69.1 nM
- apparent Kd [2]: 175 nM

Sequence: UGGUACAUGGGAGGAUAUGGUGUAGACACAUGAGGAUCACCCAUGUCGAUGGAGACAUCGGAGAUCCAGAAGGCCCAUGUACCU
- apparent Kd [3]: 503 nM
- apparent Kd [4]: 24 nM

Sequence: UUAUUUAUACAAGGAUAUCAGUUAGUUACAAUUCCUACAUGAGGAUCACCCAUGUUUUUUUUUUUUGAGAAGGUGUAUUGUCUG
- apparent Kd [3]: 45.2 nM
- apparent Kd [4]: 52.9 nM

Sequence: CCUGCACAUGAGGAUCACCCAUGUUAGGAUAUCUCGCCGCCUAAACGAAUGGUGGCCCAGAGAAGGAACAGGGC
- apparent Kd [1]: 28.6 nM
- apparent Kd [2]: 41.3 nM

Sequence: GUAGCUAUCGGAGGAUAUUCAUACCGGAAACGGACAUGAGGAUCACCCAUGUGCCGAAAGGCUUGGGAGAAGGCCGAUAGCUAC
- apparent Kd [3]: 297 nM
- apparent Kd [4]: 18.5 nM

Sequence: AGCUGUGGCCGAGGAUAUCUAACAAUCCAAACCGAAAUAUAAUCGGACAUGAGGAUCACCCAUGUAGAGAAGGCGGUCUCAGCA
- apparent Kd [1]: 48.1 nM
- apparent Kd [2]: 65 nM

Sequence: UAAGAAGCACUCGGAACCGGACAAUGAGAAGGCCACGCACAUGAGGAUCACCCAUGUAAAGCUAUGGAGGAUAUCAUGAUGGAA
- apparent Kd [3]: 80.9 nM
- apparent Kd [4]: 8.71 nM

Sequence: AACAGCUCGUCAGGAUAUACAAUACUGCUUCGGCAGUAUGAUAAGAUAACAUGAGGAUCACCCAUGUAGAAGGGACGAGCUGAA
- apparent Kd [1]: 6.23 nM
- apparent Kd [2]: 7.47 nM

Sequence: UUAGUCAUGUUAGGAUAUCCGAUGCGAAGCGUUGGAGAAGGAACAUGAGGAUCACCCAUGUUCUGCGUCUGAGUACAGAUGCUA
- apparent Kd [1]: 29.6 nM
- apparent Kd [2]: 123 nM

Sequence: AUAUAUAUAUCAGGAUAUGGACAGGCCUGUUCGUAUUAAGACAUUAACAUGAGGAUCACCCAUGUCCAGAAGGGAUAUAUAUAU
- apparent Kd [1]: 109 nM
- apparent Kd [2]: 86.9 nM

Sequence: CACAAUCUAUCUGAGGAUAUCAUGAAAAAAACAUGAGGAUCACCCAUGUGCAGGAAAACUGCAUAUGAGAAGGCAGAUAGAUUGU
- apparent Kd [3]: 770 nM
- apparent Kd [4]: 28.4 nM

Sequence: AGCUGGUGACAGCAUCCAUCAAAACAUGAGGAUCACCCAUGUAGAAGGCUGUACGGUUACCGUACAGAGGAUAUACAAUGAUGA
- apparent Kd [1]: 16.3 nM
- apparent Kd [2]: 27.3 nM

Sequence: GAAUGGGAGUAGAAGGUACGUUAUUAGUUAAGGUAAGGAUAUACUAUAAUACAGACGACAUAUAAACAUGAGGAUCACCCAUGU
- apparent Kd [3]: 10.3 nM
- apparent Kd [4]: 6.55 nM

Sequence: AACCUAUUACAGAAGGCCAGCUACAUGAGGAUCACCCAUGUCGAGUCAUGGAGGAUAUGUAGUAAUUUACUCGCAGAUGAGUGC
- apparent Kd [3]: 24.4 nM
- apparent Kd [4]: 4.9 nM

Sequence: AGAUUUGUACAUGAGGAUCACCCAUGUUAAUAGGUGUUUGUCAGAAGGCAUUAAGAGAGAAUUAAUGAGGAUAUGAAGUUACAU
- apparent Kd [3]: 42.3 nM
- apparent Kd [4]: 21.7 nM

Sequence: GGUUGUCAUCGUCGUCCUUUCGGUACAUGAGGAUCACCCAUGUAGGAUAUGCUGCAUUCGAUGUGGCAGAAGGGCAUGUGUGUU
- apparent Kd [1]: 25.5 nM
- apparent Kd [2]: 71.5 nM

Sequence: AAAAGACAUGAGGAUCACCCAUGUGAAAACGUAGGAGGAUAUGUAUGGAAACCAUACUGUACAGAAGGCCUUUGUC
- apparent Kd [3]: 28.1 nM
- apparent Kd [4]: 29.7 nM

Sequence: AAUAUGUUGCAGAAGGUUAUUUUUAUAACGAUCCAUGUGACAUGAGGAUCACCCAUGUAAUUGAUGAAGGAUAUGCAAUAUAUU
- apparent Kd [1]: 6.72 nM
- apparent Kd [2]: 6.45 nM

Sequence: CAGUACUGAGGAUAUACAUGAGGAUCACCCAUGUGUUCCUUGUAGGAUAUGCGCAAAAGUAGAAGGCAGAAGGAGAUGUGCCUA
- apparent Kd [1]: 6.59 nM
- apparent Kd [2]: 6.3 nM

Sequence: CGGUUGCGAGGAUAUAUGACAUGUUGCGCCGGAACUCCGCCACAUGAGGAUCACCCAUGUAGAAGGCGCAACUU
- apparent Kd [1]: 14.4 nM
- apparent Kd [2]: 15.3 nM

Sequence: UACGCACAGAAGUACUCCGGGUCCAGAAGGGACAUGAGGAUCACCCAUGUACCGUUGAUUGCUUGUCAGGAUAUGGACCCGGCC
- apparent Kd [1]: 6.82 nM
- apparent Kd [2]: 26.3 nM

Sequence: CGGCAUCAUGUAGGAUAUGCGUGGCGAAGCUAUGCAGAAGGACAUGAGGAUCACCCAUGUCUUAGCUAGCGUACUAGCUUGCCG
- apparent Kd [1]: 6.24 nM
- apparent Kd [2]: 16.6 nM

Sequence: UGGUGAGUCAAGAAGGACAUGAGGAUCACCCAUGUAGGAUAUUGGCGUCACGGCUCCAAUACGUACAUGUGGGACGGUCAAAGG
- apparent Kd [3]: 48.6 nM
- apparent Kd [4]: 16.5 nM

Sequence: GGAUCCAUCACAGGAUAUGCUGGACUUUGUCCAGCAGAAGGGUGAAACAUGAGGAUCACCCAUGUAUGGAUCCAUAUAUUUAAU
- apparent Kd [3]: 327 nM
- apparent Kd [4]: 393 nM

Sequence: GGAUAGGACAGAGGAUAUACGUACUAGAGAUACUAGCAAAAUUUCCUCACAUGAGGAUCACCCAUGUAGAAGGCUGUCCUAUCG
- apparent Kd [1]: 21.4 nM
- apparent Kd [2]: 563 nM

Sequence: GAGUGGAUGAGACCGCGGGCGACAUGAGGAUCACCCAUGUUGCAGGAUAUCAGUGCGUCGGCGCCUGAGAAGGGCGACAAUCAU
- apparent Kd [1]: 6.56 nM
- apparent Kd [2]: 7.11 nM

Sequence: CAGGUCUGAGGAUAUCCAUCUUCAUACAUGAGGAUCACCCAUGUUUACCUUUGGGUUUUCGGAGAAGGCAGUUUUU
- apparent Kd [1]: 273 nM
- apparent Kd [2]: 370 nM

Sequence: CACCGUUACAGAGGAUAUCUUACAUGAGGAUCACCCAUGUAAUAAAUGAGAAUUUCGGAUGUAUGAGAGAAGGCUGGAAUCGGC
- apparent Kd [1]: 23.2 nM
- apparent Kd [2]: 22 nM

Sequence: GUGUUGUCAGGAUAUCUUACAUAACUAUCGUUGUUACCAUUGGAGAAGGGACAUGAGGAUCACCCAUGUUAUCG
- apparent Kd [1]: 24.3 nM
- apparent Kd [2]: 25.4 nM

Sequence: AUAAAGCGUGCUACGCAAAAUAACGCAGAAGGCCAACAUGAGGAUCACCCAUGUAAAAGAAAGAUGGAGGAUAUGCGGUUUGGC
- apparent Kd [3]: 46.6 nM
- apparent Kd [4]: 5.74 nM
